Source: ChEMBL document CHEMBL1926621, “New potent 5-HT(2A) receptor ligands containing an N'-cyanopicolinamidine nucleus: Synthesis and in vitro pharmacological evaluation” (Eur J Med Chem, 2012)

What was measured:
[1] = biological target: D(1A) dopamine receptor (Rattus norvegicus, UniProt P18901); test: Displacement of [3H]SCH-23390 from rat corpora striatum dopamine D1 receptor after 15 mins by liquid scintillation counting; conditions: read-out: Ki
Method in brief: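 Rat corpora striata homogenized in 50 mM Tris-HCl pH 7.7, spun twice at 50,000 g. Resuspended in Tris-HCl with NaCl, KCl, CaCl2, MgCl2, ascorbic acid and pargyline. 0.4 nM [3H]SCH-23390 final, 3 mg fresh tissue, 15 min at 37 °C. Nonspecific binding with piflutixol. Ki by Cheng-Prusoff from triplicate six-point curves.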

[2] = biological target: T1, Adrenergic receptor alpha-1 (Rattus norvegicus, UniProt P15823+P23944+P43140); test: Displacement of [3H]prazosin from rat brain cortex adrenergic alpha1 receptor after 30 mins by liquid scintillation counting
T1 sequence (P15823 whole entry): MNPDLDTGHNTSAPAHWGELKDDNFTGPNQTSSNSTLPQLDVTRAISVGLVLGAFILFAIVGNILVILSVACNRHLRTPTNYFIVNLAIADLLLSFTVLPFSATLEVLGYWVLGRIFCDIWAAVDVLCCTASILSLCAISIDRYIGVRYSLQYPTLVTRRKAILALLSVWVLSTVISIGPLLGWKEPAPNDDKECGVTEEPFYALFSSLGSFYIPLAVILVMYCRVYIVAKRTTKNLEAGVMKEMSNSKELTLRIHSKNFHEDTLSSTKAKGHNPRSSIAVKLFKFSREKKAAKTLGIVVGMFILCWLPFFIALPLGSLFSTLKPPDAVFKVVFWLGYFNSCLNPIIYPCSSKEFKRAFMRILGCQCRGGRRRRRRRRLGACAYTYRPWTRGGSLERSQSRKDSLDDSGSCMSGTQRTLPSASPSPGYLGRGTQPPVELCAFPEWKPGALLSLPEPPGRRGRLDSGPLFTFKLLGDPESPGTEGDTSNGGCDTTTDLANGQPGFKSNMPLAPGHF
T1 sequence (P23944 whole entry): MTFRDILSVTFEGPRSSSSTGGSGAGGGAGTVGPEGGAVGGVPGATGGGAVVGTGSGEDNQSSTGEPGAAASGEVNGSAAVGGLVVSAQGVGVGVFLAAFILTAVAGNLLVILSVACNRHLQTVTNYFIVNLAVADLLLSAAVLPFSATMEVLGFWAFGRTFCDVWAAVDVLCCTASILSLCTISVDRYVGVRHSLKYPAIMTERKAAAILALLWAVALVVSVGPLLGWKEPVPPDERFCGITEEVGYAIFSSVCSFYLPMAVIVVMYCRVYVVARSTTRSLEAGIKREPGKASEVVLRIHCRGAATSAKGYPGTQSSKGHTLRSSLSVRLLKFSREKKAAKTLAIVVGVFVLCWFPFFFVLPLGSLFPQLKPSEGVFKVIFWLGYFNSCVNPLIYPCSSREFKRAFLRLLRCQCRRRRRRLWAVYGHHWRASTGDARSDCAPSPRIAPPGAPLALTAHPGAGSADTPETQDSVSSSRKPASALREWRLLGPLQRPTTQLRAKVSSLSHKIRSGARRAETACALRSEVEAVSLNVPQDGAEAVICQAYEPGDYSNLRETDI
T1 sequence (P43140 whole entry): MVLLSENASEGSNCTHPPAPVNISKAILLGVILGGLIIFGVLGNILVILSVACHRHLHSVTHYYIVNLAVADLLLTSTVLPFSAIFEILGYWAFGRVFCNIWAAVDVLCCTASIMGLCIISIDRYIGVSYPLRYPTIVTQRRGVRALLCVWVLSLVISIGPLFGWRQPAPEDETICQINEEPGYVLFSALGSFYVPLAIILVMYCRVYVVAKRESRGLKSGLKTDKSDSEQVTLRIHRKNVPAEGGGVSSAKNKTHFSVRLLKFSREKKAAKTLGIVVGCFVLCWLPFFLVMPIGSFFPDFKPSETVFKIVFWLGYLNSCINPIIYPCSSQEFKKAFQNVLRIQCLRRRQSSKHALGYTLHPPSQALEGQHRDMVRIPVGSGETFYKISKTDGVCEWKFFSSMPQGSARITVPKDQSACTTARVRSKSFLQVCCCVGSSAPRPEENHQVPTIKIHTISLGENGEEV
Method in brief: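 Brain cortex homogenized in 50 mM Tris-HCl pH 7.2, spun twice at 50,000 g, resuspended in Tris-HCl pH 7.4. 0.4 nM [3H]prazosin final, 10 mg fresh tissue, 30 min at 25 °C. Nonspecific binding with phentolamine. GF/B filtration. Ki by Cheng-Prusoff from six-point triplicate curves.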

D(1A) dopamine receptor, sequence (P18901 whole entry): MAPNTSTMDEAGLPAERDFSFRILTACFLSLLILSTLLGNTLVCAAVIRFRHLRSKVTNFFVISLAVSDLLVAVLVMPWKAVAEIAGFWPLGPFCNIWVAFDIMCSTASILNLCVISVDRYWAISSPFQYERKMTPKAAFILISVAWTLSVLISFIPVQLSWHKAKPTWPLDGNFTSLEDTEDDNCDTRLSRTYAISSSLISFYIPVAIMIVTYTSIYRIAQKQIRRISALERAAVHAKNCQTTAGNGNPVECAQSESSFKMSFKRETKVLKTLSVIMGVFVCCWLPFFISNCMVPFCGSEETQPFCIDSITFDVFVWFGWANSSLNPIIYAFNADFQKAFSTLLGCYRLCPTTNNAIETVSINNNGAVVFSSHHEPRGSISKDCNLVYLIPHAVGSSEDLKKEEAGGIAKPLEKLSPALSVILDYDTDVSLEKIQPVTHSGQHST

| Compound | Ki [1] | Ki [2] |
| --- | --- | --- |
| N#C/N=C(\NCCCN1CCN(c2ccccn2)CC1)c1ccccn1 | > 10000 nM | 130 nM |
| N#C/N=C(\NCCCN1CCN(c2cccc(C(F)(F)F)c2)CC1)c1ccccn1 | > 10000 nM | 770 nM |
| Cc1cccc(N2CCN(CCCN/C(=N\C#N)c3ccccn3)CC2)c1C | > 10000 nM | 729 nM |
| N#C/N=C(\NCCCN1CCN(c2ncccn2)CC1)c1ccccn1 | > 10000 nM | > 10000 nM |
| CCOc1ccccc1N1CCN(CCCN/C(=N\C#N)c2ccccn2)CC1 | 52.4 nM | 152 nM |
| COc1ccccc1N1CCN(CCCN/C(=N\C#N)c2ccccn2)CC1 | > 10000 nM | 105 nM |
